Like-named read-outs stand apart in the source and are kept apart here. One block for each molecule: values may come before it.
What was measured:
[1] = target: T1, B^0AT1 (SLC6A19) (Homo sapiens, UniProt Q695T7); assay: Optimized radioactive L-[14C]leucine uptake; format: cell-based
T1 sequence (Q695T7 1-634): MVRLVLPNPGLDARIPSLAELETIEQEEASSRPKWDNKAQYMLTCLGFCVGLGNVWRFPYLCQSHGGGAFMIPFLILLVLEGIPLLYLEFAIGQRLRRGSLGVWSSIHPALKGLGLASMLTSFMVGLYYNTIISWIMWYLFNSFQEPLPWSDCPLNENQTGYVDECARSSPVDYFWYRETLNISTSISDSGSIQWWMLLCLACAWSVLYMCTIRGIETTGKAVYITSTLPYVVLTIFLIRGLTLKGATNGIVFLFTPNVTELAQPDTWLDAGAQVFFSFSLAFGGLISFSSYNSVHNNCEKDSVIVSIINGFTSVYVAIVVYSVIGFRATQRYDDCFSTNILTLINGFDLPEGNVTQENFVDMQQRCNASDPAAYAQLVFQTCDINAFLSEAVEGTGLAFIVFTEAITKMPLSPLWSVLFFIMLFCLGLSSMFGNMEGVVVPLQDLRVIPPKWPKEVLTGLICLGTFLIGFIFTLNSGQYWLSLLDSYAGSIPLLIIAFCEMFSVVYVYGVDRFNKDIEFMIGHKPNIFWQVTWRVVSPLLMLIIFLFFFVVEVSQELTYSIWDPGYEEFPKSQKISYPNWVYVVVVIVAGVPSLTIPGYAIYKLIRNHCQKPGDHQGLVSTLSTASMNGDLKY
T1 sequence (Q9HBJ8 15-222 partner): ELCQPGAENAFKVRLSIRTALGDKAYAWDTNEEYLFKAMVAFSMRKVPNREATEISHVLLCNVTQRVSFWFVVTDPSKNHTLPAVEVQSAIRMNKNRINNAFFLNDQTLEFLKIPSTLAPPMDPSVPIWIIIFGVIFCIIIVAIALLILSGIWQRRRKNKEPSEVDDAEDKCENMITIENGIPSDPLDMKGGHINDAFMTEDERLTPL

[2] = target: T1, B^0AT1 (SLC6A19); assay: FLIPR membrane potential transport assay in CHO-BC cells; format: cell-based; conditions: read-out: inhibition at 30 µM
How it was run: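 CHO cells (Flp-In) stably expressing B0AT1 with collectrin, passages <10, seeded at 60,000 cells/well overnight. Washed three times in HBSS + 5 mM glucose, pH 7.5. Preincubated 30 min at room temperature with test compound plus membrane-potential dye. Read fluorescence (ex 530/em 565 nm) every 10 s before and after adding L-leucine to 1.5 mM final, at room temperature.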

[3] = tested on: B^0AT1; conditions: substrate; cited from earlier work
[4] = target: T1, B^0AT1 (SLC6A19); conditions: read-out: IC50 range of initially identified inhibitors; cited from earlier work

IC50 [1]: 0.8 ± 0.1 µM
Structure (SMILES): CCNC(=O)/C=C/c1cccc(Br)c1 [Cinromide, cinromide]

inhibition at 30 µM [2]: 8%
Structure (SMILES): Cc1cc(Cl)cc(C)c1OCC(=O)NC(C)C [JX8, 2-(4-chloro-2,6-dimethylphenoxy)-N-isopropylacetamide]

Structure (SMILES): N[C@@H](Cc1c[nH]c2ccccc12)C(=O)O [L-tryptophan]
Vmax relative to that of L-methionine [3]: 10%

Structure (SMILES): CS(=O)(=O)Nc1ccc([N+](=O)[O-])cc1Oc1ccccc1 [Nimesulide, nimesulide]
IC50 [4]: 10 to 100 µM

Structure (SMILES): CN1[C@@H]2CC[C@H]1C[C@@H](OC(c1ccccc1)c1ccccc1)C2 [benztropine]
IC50 [4]: 10 to 100 µM

Source: article PMC11341722 (Nature Communications, 2024)
